{"source": "ChEMBL document CHEMBL3603823", "about": "“Ethylenedioxy homologs of N-methyl-(3,4-methylenedioxyphenyl)-2-aminopropane (MDMA) and its corresponding cathinone analog methylenedioxymethcathinone: Interactions with transporters for serotonin, dopamine, and norepinephrine” (Bioorg Med Chem, 2015)", "format_in_all_cases": "subcellular", "key": {"[1]": {"molecular_target": "Sodium-dependent serotonin transporter (Rattus norvegicus, UniProt P31652)", "sequence (P31652 whole entry)": "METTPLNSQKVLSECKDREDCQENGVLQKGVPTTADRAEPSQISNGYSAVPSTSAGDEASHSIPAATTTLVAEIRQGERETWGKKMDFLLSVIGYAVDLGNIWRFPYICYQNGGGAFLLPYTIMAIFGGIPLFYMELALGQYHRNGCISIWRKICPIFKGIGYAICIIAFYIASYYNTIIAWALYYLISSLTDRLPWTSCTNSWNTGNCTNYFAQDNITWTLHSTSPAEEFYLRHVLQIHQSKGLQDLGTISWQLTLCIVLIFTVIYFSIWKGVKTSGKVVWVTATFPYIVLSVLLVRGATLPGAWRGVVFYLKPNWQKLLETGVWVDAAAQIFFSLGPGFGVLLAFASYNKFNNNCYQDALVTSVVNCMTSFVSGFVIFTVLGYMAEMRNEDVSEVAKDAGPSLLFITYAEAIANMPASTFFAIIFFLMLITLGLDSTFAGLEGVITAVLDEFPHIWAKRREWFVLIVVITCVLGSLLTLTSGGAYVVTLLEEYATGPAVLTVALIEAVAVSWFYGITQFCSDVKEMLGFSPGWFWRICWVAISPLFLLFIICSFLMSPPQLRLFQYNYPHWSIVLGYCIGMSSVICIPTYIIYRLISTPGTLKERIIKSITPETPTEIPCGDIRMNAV", "assay": "Binding affinity to SERT in Sprague-Dawley rat brain synaptosomes assessed as induction of [3H]5-HT release by liquid scintillation counting method", "summary_of_the_method": "(§1)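 Rat synaptosomes with 1 μM reserpine in all buffers; SERT and NET from whole brain minus caudate and cerebellum (900 μg/mL protein), DAT from caudate (90 μg/mL). Preloaded 1 h in Krebs-phosphate buffer with 5 nM [3H]5-HT (SERT) or 9 nM [3H]MPP+ (NET, DAT), with unlabeled blockers of competing transporters. Eight-point curves, 10–10,000 nM, triplicate, 3 occasions. Filtration, scintillation counting; EC50 by non-linear regression.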"}, "[2]": {"molecular_target": "Sodium-dependent dopamine transporter (Rattus norvegicus) (UniProt P23977)", "sequence (P23977 whole entry)": "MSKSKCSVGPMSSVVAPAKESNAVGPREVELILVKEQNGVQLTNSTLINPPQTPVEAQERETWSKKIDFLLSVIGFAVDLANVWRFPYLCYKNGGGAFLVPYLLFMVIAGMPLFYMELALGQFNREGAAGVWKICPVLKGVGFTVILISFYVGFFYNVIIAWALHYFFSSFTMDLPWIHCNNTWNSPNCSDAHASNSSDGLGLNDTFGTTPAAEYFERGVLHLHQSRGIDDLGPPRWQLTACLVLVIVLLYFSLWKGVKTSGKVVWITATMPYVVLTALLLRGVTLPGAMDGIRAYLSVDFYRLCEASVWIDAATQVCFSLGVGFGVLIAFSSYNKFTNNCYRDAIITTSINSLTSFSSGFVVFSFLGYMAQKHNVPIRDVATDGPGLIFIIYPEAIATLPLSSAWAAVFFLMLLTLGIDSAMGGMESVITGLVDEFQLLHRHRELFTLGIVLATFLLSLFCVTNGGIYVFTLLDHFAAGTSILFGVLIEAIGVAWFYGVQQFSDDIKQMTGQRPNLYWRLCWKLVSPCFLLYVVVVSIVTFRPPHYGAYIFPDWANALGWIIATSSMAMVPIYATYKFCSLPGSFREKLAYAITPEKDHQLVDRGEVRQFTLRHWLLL", "assay": "Binding affinity to DAT in Sprague-Dawley rat brain synaptosomes assessed as induction of [3H]MPP+ release by liquid scintillation counting method relative to control", "summary_of_the_method": "(§2)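 Release measured in rat synaptosomes preloaded 1 h with 5 nM [3H]5-HT (SERT) or 9 nM [3H]MPP+ (NET, DAT), with reserpine and unlabeled blockers; test drug 10–10,000 nM. Efficacy is % of maximal release, defined as release by tyramine: 100 μM for SERT, 10 μM for DAT and NET. Filtration and scintillation counting; n = 3–4 experiments in triplicate.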"}, "[3]": {"molecular_target": "Sodium-dependent dopamine transporter (Rattus norvegicus, UniProt P23977)", "sequence (P23977 whole entry)": "as above", "assay": "Binding affinity to DAT in Sprague-Dawley rat brain synaptosomes assessed as induction of [3H]MPP+ release by liquid scintillation counting method", "summary_of_the_method": "as §1"}, "Rattus norvegicus [4]": {"species": "Rattus norvegicus", "assay": "Binding affinity to NET in Sprague-Dawley rat brain synaptosomes assessed as induction of [3H]MPP+ release by liquid scintillation counting method relative to control", "summary_of_the_method": "as §2"}, "[5]": {"assay": "Binding affinity to NET in Sprague-Dawley rat brain synaptosomes assessed as induction of [3H]MPP+ release by liquid scintillation counting method", "summary_of_the_method": "as §1"}, "[6]": {"molecular_target": "Sodium-dependent serotonin transporter (Rattus norvegicus) (UniProt P31652)", "sequence (P31652 whole entry)": "as the sequence (P31652 whole entry) above", "assay": "Binding affinity to SERT in Sprague-Dawley rat brain synaptosomes assessed as induction of [3H]5-HT release by liquid scintillation counting method relative to control", "summary_of_the_method": "as §2"}, "Rattus norvegicus [7]": {"species": "Rattus norvegicus", "assay": "Selectivity index, ratio of EC50 for DAT in Sprague-Dawley rat brain synaptosomes to EC50 for SERT in Sprague-Dawley rat brain synaptosomes"}, "Rattus norvegicus [8]": {"species": "Rattus norvegicus", "assay": "Selectivity index, ratio of EC50 for NET in Sprague-Dawley rat brain synaptosomes to EC50 for SERT in Sprague-Dawley rat brain synaptosomes"}}, "note": "pEC50: −log10 of the molar value."}
{"molecule": "CN[C@@H](C)Cc1ccc2c(c1)OCCO2", "values": [{"measurement": "pEC50", "setting": "[1]", "value": 7.04}, {"measurement": "%max", "setting": "[2]", "value": 103, "unit": "%"}, {"measurement": "pEC50", "setting": "[3]", "value": 6.56}, {"measurement": "%max", "setting": "Rattus norvegicus [4]", "value": 94, "unit": "%"}, {"measurement": "pEC50", "setting": "[5]", "value": 6.62}, {"measurement": "%max", "setting": "[6]", "value": 96, "unit": "%"}]}
{"molecule": "CN[C@H](C)Cc1ccc2c(c1)OCCO2", "values": [{"measurement": "pEC50", "setting": "[1]", "value": 6.24}, {"measurement": "%max", "setting": "[2]", "value": 106, "unit": "%"}, {"measurement": "pEC50", "setting": "[3]", "value": 4.84}, {"measurement": "%max", "setting": "Rattus norvegicus [4]", "value": 85, "unit": "%"}, {"measurement": "pEC50", "setting": "[5]", "value": 5.71}, {"measurement": "%max", "setting": "[6]", "value": 97, "unit": "%"}]}
{"molecule": "CNC(C)Cc1ccc2c(c1)OCCO2", "note": "(racemic)", "values": [{"measurement": "pEC50", "setting": "[1]", "value": 6.93}, {"measurement": "%max", "setting": "[2]", "value": 108, "unit": "%"}, {"measurement": "pEC50", "setting": "[3]", "value": 6.22}, {"measurement": "%max", "setting": "Rattus norvegicus [4]", "value": 91, "unit": "%"}, {"measurement": "Ratio EC50", "setting": "Rattus norvegicus [7]", "value": 6}, {"measurement": "pEC50", "setting": "[5]", "value": 6.49}, {"measurement": "Ratio EC50", "setting": "Rattus norvegicus [8]", "value": 3}, {"measurement": "%max", "setting": "[6]", "value": 102, "unit": "%"}]}
{"molecule": "CNC(C)C(=O)c1ccc2c(c1)OCCO2", "note": "(racemic)", "values": [{"measurement": "pEC50", "setting": "[1]", "value": 6.46}, {"measurement": "%max", "setting": "[2]", "value": 105, "unit": "%"}, {"measurement": "pEC50", "setting": "[3]", "value": 6.30}, {"measurement": "%max", "setting": "Rattus norvegicus [4]", "value": 84, "unit": "%"}, {"measurement": "pEC50", "setting": "[5]", "value": 6.49}, {"measurement": "%max", "setting": "[6]", "value": 105, "unit": "%"}]}
{"molecule": "CNC(C)C(=O)c1ccc2c(c1)OCO2", "note": "(racemic) [METHYLONE]", "values": [{"measurement": "pEC50", "setting": "[1]", "value": 6.62}, {"measurement": "pEC50", "setting": "[3]", "value": 6.88}, {"measurement": "pEC50", "setting": "[5]", "value": 6.82}]}
{"molecule": "CNC(C)Cc1ccc2c(c1)OCO2", "note": "(racemic) [MIDOMAFETAMINE]", "values": [{"measurement": "pEC50", "setting": "[1]", "value": 7.21}, {"measurement": "%max", "setting": "[2]", "value": 99, "unit": "%"}, {"measurement": "pEC50", "setting": "[3]", "value": 7.12}, {"measurement": "%max", "setting": "Rattus norvegicus [4]", "value": 95, "unit": "%"}, {"measurement": "pEC50", "setting": "[5]", "value": 7.14}, {"measurement": "%max", "setting": "[6]", "value": 98, "unit": "%"}]}
